Screening data from PubChem.
E-sel inducer – E-selectin induction on HUVECs | HUVEC E-selectin immunofluorescence imaging; normalized: neutral wells 0, TNF-alpha wells 100 | 260,000 tested, 0.37% active | AID 686992 | activation, % at 7.58 µM;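 active means mean E-selectin-positive cell signal at least 10% of the positive control, reached in at least 60% of replicates, without over 20% cell loss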
Target sequence (P16581 whole entry, looked up): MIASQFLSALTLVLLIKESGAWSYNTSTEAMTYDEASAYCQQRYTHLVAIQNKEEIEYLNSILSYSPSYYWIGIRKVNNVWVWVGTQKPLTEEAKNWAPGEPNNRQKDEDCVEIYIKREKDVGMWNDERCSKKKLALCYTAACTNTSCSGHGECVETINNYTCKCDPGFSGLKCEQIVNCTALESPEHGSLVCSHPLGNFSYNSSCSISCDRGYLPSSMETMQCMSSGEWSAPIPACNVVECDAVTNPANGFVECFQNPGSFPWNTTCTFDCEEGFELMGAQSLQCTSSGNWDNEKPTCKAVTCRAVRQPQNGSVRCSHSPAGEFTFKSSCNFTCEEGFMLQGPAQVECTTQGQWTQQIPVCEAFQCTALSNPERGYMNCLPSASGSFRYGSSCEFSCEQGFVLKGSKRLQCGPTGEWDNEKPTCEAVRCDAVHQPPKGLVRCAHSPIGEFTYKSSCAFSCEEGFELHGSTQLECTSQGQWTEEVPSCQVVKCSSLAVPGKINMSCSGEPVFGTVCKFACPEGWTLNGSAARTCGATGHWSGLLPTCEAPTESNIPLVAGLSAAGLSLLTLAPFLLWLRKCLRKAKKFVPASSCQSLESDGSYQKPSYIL
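Read-out basis: % PE-positive cells; Test system: HUVEC primary endothelial cells; Technique: immunofluorescence imaging; Dosing: single-point compound dose.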
S100A4 inh HTS – inhibitors of human S100A4 binding to myosin IIA peptide | S100A4/TAMRA-MyoIIA peptide fluorescence polarization | inhibition, % at 10.7 µM | 360,000 tested, 0.14% active | P26447 | AID 652163;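 active means mean inhibition of at least 70% across replicates, with every replicate also reaching that level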
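Material: S100A4 monomer protein / Buffer or medium: 50 mM HEPES pH 7.2, 10 mM CaCl2, 100 mM KCl / Times: 5 min incubation before reading / Benchmarks: neutral control DMSO, positive control TFP / Reagent: labelled myosin peptide probe, 5 nM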
FGF22 binding – binders of recombinant human FGF22 by thermal shift. Q9HCT0. SYPRO orange fluorescence; percent of sucrose octasulfate shift, DMSO zero. activity (Tm shift, normalised), % at 9.99 µM. 340,000 tested, 1.5% active;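 active means mean Tm shift, scaled 0 neutral to 100 positive control, at about 1.3% or above, every replicate too, limit read from the data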
F508del corr – CFTR F508del correction in bronchial cells; CFBE cells, YFP halide quenching; stimulated with forskolin plus potentiator P3; % fluorescence drop versus neutral controls; 350,000 tested, 0.36% active; AID 720511; activity (quench increase), % at 7.58 µM;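 active means mean added fluorescence quench of at least 8% versus neutral control, with both replicates also reaching 8%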;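 further: cells transiently co-express mutant CFTR-F508del with the halide-sensitive YFP; corrector assay measuring rescue of mutant channel to the surface after 24 h compound exposure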
HIV Env fusion – inhibitors of HIV Env-mediated cell fusion; inhibition, % at 12.3 µM; 360,000 tested, 1.1% active; HeLa-JRFL Env/CEM21 cell fusion, luciferase;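 active means mean replicate inhibition score of at least 50 and every replicate individually at or above 50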;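 further: 0% = plate neutral controls and 100% = maraviroc near 300 nM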
* = called active by the depositor; [ ] = dose if it differs, or a comment. This is a sample that favours compounds with a hit; in the whole collection about 2.7% have one here.

CCNC(=O)C[C@@H]1CC[C@H]2[C@@H](COc3ccc(NC(=O)Nc4ccc(F)cc4)cc3C(=O)N2C)O1 was read as E-sel inducer 84*, S100A4 inh HTS 2, FGF22 binding 0, F508del corr -3 and HIV Env fusion 1[16.7 µM].
Screening CCOC(=O)C(=O)N/N=C(/c1ccccc1)c1ccc(OC)cc1 returned E-sel inducer 2, S100A4 inh HTS -10, FGF22 binding 0, F508del corr -2 and HIV Env fusion -2.
O=C(NCCc1c[nH]c2ccccc12)c1ccccc1 was read as S100A4 inh HTS 4, FGF22 binding 1, F508del corr -1 and HIV Env fusion -262.
For CCCCN(CCCC)C(=O)C1(P(=O)(c2ccccc2)c2ccccc2)CCC1 the results were S100A4 inh HTS -1, FGF22 binding 0, F508del corr 0 and HIV Env fusion 60*.
COc1ccc(-c2csc(N(CC3CCCO3)C(=O)c3ccc(C)cc3)n2)cc1 (configuration not stated) was read as E-sel inducer -2 and HIV Env fusion 49*.
CCOC(=O)c1cc(=O)[nH]c2ccccc12 was read as S100A4 inh HTS 6, FGF22 binding 43*, F508del corr 1 and HIV Env fusion -20.
Screening COc1ccc(-n2c(=O)c3ccccc3n(CC(=O)NCC3CCCO3)c2=O)cc1 (configuration not stated) returned S100A4 inh HTS -7, FGF22 binding 44*, F508del corr 0 and HIV Env fusion -1.
Cc1sc2nc(C3CC3)nc(SCC(=O)N3CCc4ccccc4C3)c2c1C was read as HIV Env fusion 55*.
Screening COc1cccc(S(=O)(=O)N[C@H]2C=C[C@@H](CC(=O)NCc3ccc(Cl)cc3)O[C@@H]2CO)c1 returned E-sel inducer 2, S100A4 inh HTS -4, FGF22 binding 0, F508del corr 1 and HIV Env fusion -17[16.7 µM].
For CCOC(=O)c1c(O)c(Cl)c(C)[nH]c1=O the results were E-sel inducer 0, S100A4 inh HTS 0, FGF22 binding 43*, F508del corr -1 and HIV Env fusion -4.
`CC(=O)Nc1cccc(NC(=O)Nc2ccc(F)cc2F)c1` gave E-sel inducer -1, S100A4 inh HTS 1, FGF22 binding 0, F508del corr -2 and HIV Env fusion 2.
CC1CCCC(C)N1CCCNC(=O)c1ccc2c(c1)NC(=O)c1ccccc1S2 (configuration not stated) was read as E-sel inducer 1, S100A4 inh HTS -4, FGF22 binding 0, F508del corr 4 and HIV Env fusion inconclusive.
For CN(Cc1ccccc1)S(=O)(=O)c1ccc(OCC(=O)NCc2cccnc2)cc1 the results were E-sel inducer 0, S100A4 inh HTS 8, FGF22 binding 0, F508del corr -2 and HIV Env fusion 25.
C/C=C/c1ccc([C@H]2[C@@H](CO)N(C(C)=O)C23CN(C(=O)c2ccncc2)C3)cc1 was read as E-sel inducer 0, S100A4 inh HTS -8, FGF22 binding 0 and F508del corr 0.
For CN(CC(=O)Nc1ccccc1Cl)C(=O)COC(=O)c1ccc(-c2ccc(O)cc2)cc1 the results were S100A4 inh HTS -2, FGF22 binding 0, F508del corr -6 and HIV Env fusion 1.
`CC1CCN(C(=O)c2[nH]cnc2C(=O)N[C@@H](C)C(=O)OCc2ccccc2)CC1` gave E-sel inducer 1, S100A4 inh HTS 138*, FGF22 binding 0, F508del corr 0 and HIV Env fusion -7.
For COC(=O)c1ccc(NC(=O)C2CCCN(S(C)(=O)=O)C2)cc1 (configuration not stated) the results were S100A4 inh HTS 3, FGF22 binding 43*, F508del corr -2 and HIV Env fusion -32.
For O=C(Nc1nc2ccccc2n1CCN1CCOCC1)c1ccc(COc2ccccc2Br)o1 the results were S100A4 inh HTS -9, FGF22 binding 43*, F508del corr 3 and HIV Env fusion 1.
C[C@H](CO)N1C[C@H](C)[C@H](CN(C)S(C)(=O)=O)Oc2ccc(NC(=O)CCCCCC(=O)Nc3ccccc3N)cc2C1=O was read as E-sel inducer -1, S100A4 inh HTS -14, FGF22 binding 0 and F508del corr -2.
`C[C@@H]1CN([C@H](C)CO)C(=O)c2cc(NC(=O)CCC(F)(F)F)ccc2O[C@@H]1CN(C)Cc1ccc2c(c1)OCO2` gave E-sel inducer 0, S100A4 inh HTS -6, FGF22 binding 0, F508del corr -3 and HIV Env fusion 5[16.7 µM].
For Cc1ccc(C(=O)Nc2nc(-c3ccccc3)c(-c3ccccc3)o2)cc1 the results were HIV Env fusion -17.
COc1ccc(S(=O)(=O)Nc2ccc3c(c2)C(=O)N([C@@H](C)CO)C[C@H](C)[C@H](CN(C)Cc2ccc(Cl)c(Cl)c2)O3)cc1 was read as E-sel inducer -10, S100A4 inh HTS 3, FGF22 binding -1, F508del corr 2 and HIV Env fusion -32[16.7 µM].
Screening O=C1NC(Cc2ccc(Cl)cc2)COCc2cnnn2CCC1c1ccccc1 (configuration not stated) returned E-sel inducer 0, S100A4 inh HTS 90*, FGF22 binding 0 and HIV Env fusion 11[16.7 µM].
Oc1ccc(/C=N/n2cc(-c3ccccc3)[nH]c2=S)cc1 was read as E-sel inducer 3, S100A4 inh HTS -2, FGF22 binding 44*, F508del corr 0 and HIV Env fusion 21.
Screening Cc1ccc(S(=O)(=O)N2C[C@H]3[C@H]4C(=O)N(C)C(=O)[C@H]4CC(=O)[C@H]3[C@@H]2c2ccccc2F)cc1 returned E-sel inducer 0, S100A4 inh HTS -1, FGF22 binding 0 and F508del corr 8.4*.
Cc1[nH]c2ccccc2c1N=Nc1ccccc1F was read as S100A4 inh HTS -1, FGF22 binding 44*, F508del corr -5 and HIV Env fusion 4.
`CC(C)C(NC(=O)OCc1ccccc1)C(=O)OCC(=O)NC1CC1` (configuration not stated) gave S100A4 inh HTS 9, FGF22 binding 0, F508del corr -1 and HIV Env fusion -34.
CC(C)Oc1cc(O)c2c(=O)c(-c3ccc(O)cc3)coc2c1 was read as E-sel inducer 114*, S100A4 inh HTS -6, FGF22 binding 0, F508del corr 0 and HIV Env fusion -248.
Screening CC(=O)Nc1ccc(S(=O)(=O)NCc2cccnc2)cc1 returned HIV Env fusion -40.
Screening COc1cccc(C2c3c(C)nn(-c4ccc([N+](=O)[O-])cc4)c3N=C3C(=O)Nc4ccccc4N32)c1 (configuration not stated) returned E-sel inducer 8, S100A4 inh HTS 2, FGF22 binding 43*, F508del corr -6 and HIV Env fusion 17.
